Converted amounts (≈) assume the structure as drawn.
Assays:
[1] = target: DNA gyrase subunit B (Staphylococcus aureus, UniProt P0A0K8); assay: Inhibition of Staphylococcus aureus DNA gyrase B preincubated for 10 mins followed by ATP addition measured after 30 mins by purine nucleoside phosphorylase enzyme coupled spectrophotometric method
[2] = tested on: Escherichia coli; assay: Inhibition of Escherichia coli C-terminal His6-tagged topoisomerase-4 expressed in Escherichia coli BL21(DE3) assessed as residual activity at 1 uM preincubated for 10 mins followed by ATP addition measured after 30 mins by purine nucleoside phosphorylase enzyme coupled spectrophotometric method relative to control
[3] = Inhibition of Staphylococcus aureus topoisomerase-4 assessed as residual activity preincubated for 10 mins followed by ATP addition measured after 30 mins by purine nucleoside phosphorylase enzyme coupled spectrophotometric method
[4] = tested on: Staphylococcus aureus; assay: Growth inhibition of Staphylococcus aureus ATCC 25923 at 50 uM after 24 hrs by broth microdilution method relative to control; format: functional; conditions: ATCC 25923, 24 h, read-out: GI
[5] = tested on: Enterococcus faecalis; assay: Growth inhibition of Enterococcus faecalis ATCC 29212 at 50 uM after 24 hrs by broth microdilution method relative to control; format: functional; conditions: ATCC 29212, 24 h, read-out: GI
[6] = tested on: Escherichia coli; assay: Growth inhibition of Escherichia coli ATCC 25922 at 50 uM after 24 hrs by broth microdilution method relative to control; format: functional; conditions: ATCC 25922, 24 h, read-out: GI
[7] = tested on: Pseudomonas aeruginosa; assay: Growth inhibition of Pseudomonas aeruginosa ATCC 27853 at 50 uM after 24 hrs by broth microdilution method relative to control; format: functional; conditions: ATCC 27853, 24 h, read-out: GI
[8] = tested on: Escherichia coli; assay: Growth inhibition of tolC deficient Escherichia coli JW5503 at 50 uM after 24 hrs by broth microdilution method relative to control; format: functional; conditions: JW5503, 24 h, read-out: GI
[9] = tested on: Escherichia coli; assay: Growth inhibition of lpxC deficient Escherichia coli JD17464 at 50 uM after 24 hrs by broth microdilution method relative to control; format: functional; conditions: JD17464, 24 h, read-out: GI
[10] = tested on: Staphylococcus aureus; assay: Antibacterial activity against Staphylococcus aureus ATCC 25923 after 18 hrs by broth microdilution method; format: functional; conditions: ATCC 25923, 18 h
[11] = tested on: Enterococcus faecalis; assay: Antibacterial activity against Enterococcus faecalis ATCC 29212 after 18 hrs by broth microdilution method; format: functional; conditions: ATCC 29212, 18 h
[12] = tested on: Escherichia coli; assay: Antibacterial activity against tolC deficient Escherichia coli JW5503 after 18 hrs by broth microdilution method; format: functional; conditions: JW5503, 18 h
[13] = target: DNA gyrase subunit B (Escherichia coli, UniProt P0AES6); assay: Inhibition of Escherichia coli DNA gyrase by supercoiling assay
[14] = tested on: Staphylococcus aureus; assay: Antibacterial activity against Staphylococcus aureus; format: functional
[15] = Inhibition of Escherichia coli topoisomerase-4
[16] = target: DNA gyrase subunit B (Staphylococcus aureus) (UniProt P0A0K8); assay: Inhibition of Staphylococcus aureus DNA gyrase B assessed as residual activity at 1 uM preincubated for 10 mins followed by ATP addition measured after 30 mins by purine nucleoside phosphorylase enzyme coupled spectrophotometric method relative to control
DNA gyrase subunit B (Staphylococcus aureus), sequence (P0A0K8 2-644 limits assumed): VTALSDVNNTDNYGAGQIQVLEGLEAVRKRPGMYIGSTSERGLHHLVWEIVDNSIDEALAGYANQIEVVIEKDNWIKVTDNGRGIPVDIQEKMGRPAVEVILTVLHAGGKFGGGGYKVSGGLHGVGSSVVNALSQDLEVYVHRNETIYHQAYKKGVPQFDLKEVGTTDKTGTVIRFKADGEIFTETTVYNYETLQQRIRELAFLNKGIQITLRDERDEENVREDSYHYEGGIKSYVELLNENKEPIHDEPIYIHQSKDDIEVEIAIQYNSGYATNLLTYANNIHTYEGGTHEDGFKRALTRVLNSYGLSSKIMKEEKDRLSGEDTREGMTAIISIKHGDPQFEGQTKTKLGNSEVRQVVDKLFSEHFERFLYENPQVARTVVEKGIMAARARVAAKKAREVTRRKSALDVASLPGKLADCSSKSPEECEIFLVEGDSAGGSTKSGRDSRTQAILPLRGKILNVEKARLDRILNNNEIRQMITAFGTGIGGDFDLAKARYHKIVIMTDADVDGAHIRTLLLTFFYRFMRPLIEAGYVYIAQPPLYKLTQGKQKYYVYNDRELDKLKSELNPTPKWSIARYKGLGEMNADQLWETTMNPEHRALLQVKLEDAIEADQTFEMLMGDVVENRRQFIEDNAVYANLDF

[17] = tested on: Staphylococcus aureus; assay: Inhibition of Staphylococcus aureus topoisomerase-4 assessed as residual activity at 1 uM preincubated for 10 mins followed by ATP addition measured after 30 mins by purine nucleoside phosphorylase enzyme coupled spectrophotometric method relative to control
[18] = Inhibition of Escherichia coli C-terminal His6-tagged topoisomerase-4 expressed in Escherichia coli BL21(DE3) preincubated for 10 mins followed by ATP addition measured after 30 mins by purine nucleoside phosphorylase enzyme coupled spectrophotometric method
[19] = tested on: Enterococcus faecalis; assay: Antibacterial activity against Enterococcus faecalis; format: functional, organism-based
[20] = tested on: HUVEC; assay: Cytotoxicity against HUVEC assessed as reduction in cell proliferation after 72 hrs by MTS assay; format: cell-based; conditions: Homo sapiens
In short: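 MTS assay in HUVEC grown in Eagle's MEM with 2 mM L-glutamine, penicillin/streptomycin and 10% FBS, at 37 °C under 5% CO2. Cells seeded at 2000 per well, attached for 24 h, then exposed to six compound concentrations (0.5% DMSO final) for 72 h. Reagent added for 3 h before reading A490. IC50 derived against DMSO-treated cells; triplicate wells, two repeats.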

DNA gyrase subunit B (Staphylococcus aureus, UniProt P0A0K8), sequence (P0A0K8 whole entry): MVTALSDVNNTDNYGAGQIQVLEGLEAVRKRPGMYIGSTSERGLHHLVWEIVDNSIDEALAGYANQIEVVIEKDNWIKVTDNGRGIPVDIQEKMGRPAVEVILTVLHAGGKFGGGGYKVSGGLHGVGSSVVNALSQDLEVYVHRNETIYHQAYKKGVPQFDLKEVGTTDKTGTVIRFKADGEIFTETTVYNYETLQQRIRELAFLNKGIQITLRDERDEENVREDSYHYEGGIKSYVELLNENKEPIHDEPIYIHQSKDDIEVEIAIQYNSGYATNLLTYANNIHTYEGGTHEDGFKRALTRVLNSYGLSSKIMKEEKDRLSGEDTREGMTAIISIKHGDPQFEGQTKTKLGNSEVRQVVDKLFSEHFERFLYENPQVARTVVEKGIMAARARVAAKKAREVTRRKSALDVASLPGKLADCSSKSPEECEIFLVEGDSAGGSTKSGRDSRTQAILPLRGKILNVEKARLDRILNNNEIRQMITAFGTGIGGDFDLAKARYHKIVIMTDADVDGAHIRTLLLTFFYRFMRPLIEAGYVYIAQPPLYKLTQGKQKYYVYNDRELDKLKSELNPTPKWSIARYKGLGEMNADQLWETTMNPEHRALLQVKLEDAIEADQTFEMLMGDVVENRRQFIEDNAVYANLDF

| SMILES | Activity [2] | inhibition of growth at 50 µM [4] | inhibition of growth at 50 µM [5] | inhibition of growth at 50 µM [6] | inhibition of growth at 50 µM [7] | inhibition of growth at 50 µM [8] | inhibition of growth at 50 µM [9] | IC50 [13] | further results |
| --- | --- | --- | --- | --- | --- | --- | --- | --- | --- |
| COC(=O)[C@H](C)NC(=O)c1ccc(NC(=O)c2[nH]c(C)c(Cl)c2Cl)c(OCCN)c1 | 89% | 82% | 100% | 67% | 35% | 100% | 47% | 34 nM | IC50 [1]: 390 nM; IC50 [3]: 3700 nM; MIC90 [10]: 50 µM (≈ 22.9 µg/mL); MIC90 [11]: 25 µM (≈ 11.4 µg/mL); MIC90 [12]: 25 µM (≈ 11.4 µg/mL) |
| CNc1cc(F)cc2c1[nH]c1nc(Oc3cnc(C)nc3)nc(N3C[C@H]4CCN[C@H]4C3)c12 |  |  |  |  |  |  |  |  | MIC [14]: 0.06 µg/mL (≈ 0.138 µM); Ki [15]: < 0.1 nM |
| NCCOc1cc(C(=O)N[C@@H](Cc2ccccc2)C(=O)O)ccc1NC(=O)c1cc(Br)c(Br)[nH]1 | 96% | 20% | 34% | 5% | 21% | -6% | 9% | 370 nM | Activity [16]: 89%; Activity [17]: 98% |
| Cc1[nH]c(C(=O)Nc2ccc(C(=O)NCC(=O)O)cc2OC(C)C)c(Cl)c1Cl |  |  |  |  |  |  |  |  | IC50 [18]: 11000 nM; MIC [19]: 50 µM (≈ 21.4 µg/mL) |
| COc1cc([C@@H]2c3cc4c(cc3[C@@H](O[C@@H]3O[C@@H]5CO[C@@H](C)O[C@H]5[C@H](O)[C@H]3O)[C@H]3COC(=O)[C@H]23)OCO4)cc(OC)c1O [ETOPOSIDE] |  |  |  |  |  |  |  |  | IC50 [20]: 5210 nM |

From ChEMBL document CHEMBL4152269, “New N-phenylpyrrolamide DNA gyrase B inhibitors: Optimization of efficacy and antibacterial activity” (Eur J Med Chem, 2018)
